# Compounds with a hit are over-represented: about 3.1% of the library has one in this group of screens.
# INS-1E GSIS act: GLuc luminescence reporter in INS-1E cells, primary screen for activators of glucose-dependent secretion of insulin. INS-1E GLuc reporter insulin secretion, 2-3 h. activation, % at 16.6 µM. 0.61% of 370,000 active;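 active means lowest replicate activation of at least 40%, so every replicate reaches that level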;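 further: 0% = median of neutral control wells and 100% = median of IBMX positive control wells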
# Env fusion inh: inhibitors of HIV-1 Env-driven cell-cell fusion, primary screen, HeLa-JRFL effector, CEM21 target cells, luciferase; inhibition, % at 12.3 µM; 1.1% of 360,000 active;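 active means mean replicate inhibition score of at least 50 and every replicate individually at or above 50; inconclusive means only one of the two criteria met; inactive means mean below 50 and not all replicates reaching 50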;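 further: 0% = plate neutral controls and 100% = maraviroc near 300 nM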
# miR-122 sensor: miR-122 Renilla sensor signal increase in Huh7, primary screen, miR-122 inhibitor project, cell-based, single point, plate reader; 0.3% of 340,000 active; AID 602342, 2012; Huh7 miR-122 Renilla luciferase sensor, 48 h; neutral wells = 0, positive control = 100; activation (reporter increase), % at 12.5 µM;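 active means mean replicate activation score at least 90 and every replicate individually at or above 90; inconclusive means only one of the two criteria met; inactive means neither criterion met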;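 further: higher luciferase means less miR-122 activity so hits act as miR-122 inhibitors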
# rRNA inh HTS: reduced GFP signal of wild-type E. coli, primary screen, bacterial rRNA inhibitor project, GFP/RFP fluorescence, OD600, single point. GFP signal change (wild-type ribosome), % (concentration not given with the values). E. coli WT GFP vs humanized-ribosome RFP mutants, 24 h; hits give low values; DMSO median 0, no signal -100. 1.6% of 350,000 active;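 active means significant combined selectivity score with lowered wild-type GFP, culture density cut under 30%, mutant RFP and density less affected; inactive means any of these conditions unmet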
# Cneo AK release: Cryptococcus neoformans cell lysis inducers, primary screen, AK release luminescence, single concentration; C. neoformans lysis, adenylate kinase release luminescence, 4 h; normalised: neutral wells 0, clomiphene wells 100; lysis activity, % at 15 µM; 0.2% of 360,000 active; AID 651654, 2012;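 active means mean lysis activity across replicates of at least 80%, whatever share of replicates individually reach that level; inactive means mean lysis activity below 80%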
#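 Material: C. neoformans cells; Schedule: 4 h static compound exposure, 37 °C, read 1 h post-reagent; Measured by: adenylate kinase release luminescence; Read-out: signal increase indicating cell lysis; Controls: Clomiphene as positive lysis control.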
# F508del corr: F508del CFTR correction, initial screen, CFBE line, single point; activity (quench increase), % at 7.58 µM; CFBE cells, YFP halide quenching; stimulated with forskolin plus potentiator P3; % fluorescence drop versus neutral controls; AID 720511, 2013; 0.36% of 350,000 active;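 active means mean added fluorescence quench of at least 8% versus neutral control, with both replicates also reaching 8%; inconclusive means only one of the mean or replicate conditions met; inactive means mean below 8% and not both replicates reaching 8%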;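 further: cells transiently co-express mutant CFTR-F508del with the halide-sensitive YFP; corrector assay measuring rescue of mutant channel to the surface after 24 h compound exposure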
# AID977621: growth inhibition of wild-type GFP E. coli, dose response, H69 mutant RFP, cherry-pick; E. coli wild-type GFP strain growth, fluorescence, 24 h; shares compounds with rRNA inh HTS; 1,900 tested, under 10 active; activity change, negative = inhibition at 50 µM;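 active means Wild-type ribosome reporter drop at least double the humanized mutant ribosome reporter drop, growth loss under a set limit; inconclusive means no clear call, values can overlap the other calls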;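 further: wild-type GFP and H69 mutant RFP strains grown together 50/50 in each well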
# AID977628: E. coli growth inhibition, wild-type GFP versus h24 humanized RFP strain, dose response, h24 mutant RFP vs wild-type GFP, cherry-pick. shares compounds with rRNA inh HTS. E. coli WT GFP strain growth, fluorescence, 24 h. activity change, negative = inhibition at 50 µM. 1,900 tested, under 10 active;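 active means compound lowering the normal-ribosome reporter at least twice as much as the humanized-ribosome reporter, growth loss under a set limit; inconclusive means no clear call, values can overlap the other calls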;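 further: wild-type GFP and h24 humanized RFP strains co-cultured 1 to 1 per well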
# The depositor's hits bear a star; ? = inconclusive; nt = not tested or not shown; ! = not confirmed by another sample; [ ] = dose if it differs, or a comment.
SMILES,INS-1E GSIS act,Env fusion inh,miR-122 sensor,rRNA inh HTS,Cneo AK release,F508del corr,AID977621,AID977628
COc1ccc2c3c(n(C)c2c1)[C@H](CO)N(Cc1cccc(F)c1)CC31CCN(C)CC1,-5,nt,nt,1,nt,0,nt,nt
CCCNC(=O)c1noc2c1CCc1cc(OC)ccc1-2,-5,-91,-12,-28*,-9,-2,?,nt
Cc1cccc(C)c1-n1nnnc1C1(C)CCC(=O)N1Cc1cccs1 (centres undefined),53*,-14,nt,-21*,nt,-2,-26,nt
COc1ccc(-c2csc3ncn(-c4ccc(C)cc4)c(=O)c23)cc1OC,-3,-3,-5,-23*,0,3,?,nt
CCCn1c(C(C)Nc2nc(-c3ccc(C)cc3)cs2)nc2ccccc21 (centres undefined),24,nt,-1,-16*,4,1,-14,-1.6
CC(=O)c1ccc(-c2cccc([C@H]3[C@@H]4C=CC[C@@H](C)[C@@H]4C(=O)N3Cc3ccccc3)c2)cc1,49,30,-7,-19*,0,2,-0.09,-8.4
COc1cc(CCN(C(=O)c2cc3ccccc3[nH]2)C(c2ccccn2)c2nc3ccccc3[nH]2)cc(OC)c1 (centres undefined),12,1,12,-26*,-2,-1,-20,-11
CCOC(=O)C1=C(N)Oc2ccc3ccccc3c2C1c1ccc(O)cc1 (centres undefined),-7,-7,4,-28,-2,-4,nt,nt
Cc1ccc2nc(SCC(=O)Nc3c(F)cccc3F)[nH]c2c1,10,-6,nt,-22*,-2,0,nt,?
C[C@@H]1CN([C@@H](C)CO)C(=O)c2cc(C3=CCCC3)cnc2O[C@H]1CN(C)C(=O)CN(C)C,2,-24[16.7 µM],8[16.7 µM],2,-4,-1,nt,nt
CN1C(=O)c2cc(NC(=O)c3ccccc3F)ccc2OC[C@@H]2O[C@H](CC(=O)NCc3ccc4c(c3)OCO4)CC[C@H]21,-21,-1[16.7 µM],38[16.7 µM],2,2,5,nt,nt
CN1c2ccc(C#Cc3ccc(F)cc3)cc2[C@@H]2[C@@H](CCN2S(=O)(=O)c2ccccc2F)[C@H]1CO,5,nt,5[16.7 µM],-3,52,-1,nt,nt
COc1ccc(-n2c(COc3cccc(C)c3)n[nH]c2=S)cc1,-2,2,7,-20*,2,1,-6.5,0.6
Cc1cc(C)c(S(=O)(=O)Nc2ccc(O)cc2)cc1C,nt,nt,69,nt,0,nt,nt,nt
COc1ccc(C#Cc2ccc([C@@H]3[C@@H](CO)N4CCCCN(C(=O)Nc5ccccc5F)C[C@H]34)cc2)cc1,-22,nt,-7[16.7 µM],-35*,-3,-1,-5,?
COc1cc2ncnc(NCc3ccco3)c2cc1OC,2,30,nt,8,nt,3,nt,nt
O=c1[nH]c2cc([N+](=O)[O-])ccc2c2ccccc12,-4,-16,nt,-13*,nt,1,-2,?
COc1ccccc1OCC(=O)N1CCCCCC1,nt,-7,1,nt,14,0,nt,nt
S=c1nc(-c2cccc(Br)c2)[nH][nH]1,-1,nt,nt,-20*,2,0,-7.4,-8.2
O=S(=O)(NCc1ccc2c(c1)OCO2)c1ccc2c(c1)oc1ccccc12,5,nt,2,-19*,-1,-2,-17,nt

# Screens (PubChem BioAssay)
